Data from publication PMC3288537 (ACS Chemical Biology, 2011).
Substitutions are numbered along the chain they refer to. Several values for one entry are separate records, joined by “and”; a condition that tells them apart may be missing. Identical values can stand only once.

Tests used:
[1] = Tissue concentration; assay type: in vivo, C57B6 mice; details: mice
[2] = biological target: T1, HePTP-DM (K105A/T106A double mutant) (Homo sapiens, UniProt P35236, K126A/T127A); assay: Dose-response OMFP phosphatase assay, HePTP K105A/T106A double mutant; assay type: biochemical; details: read-out: IC50 HePTP-DM
T1 sequence (P35236 22-360 K126A/T127A limits assumed): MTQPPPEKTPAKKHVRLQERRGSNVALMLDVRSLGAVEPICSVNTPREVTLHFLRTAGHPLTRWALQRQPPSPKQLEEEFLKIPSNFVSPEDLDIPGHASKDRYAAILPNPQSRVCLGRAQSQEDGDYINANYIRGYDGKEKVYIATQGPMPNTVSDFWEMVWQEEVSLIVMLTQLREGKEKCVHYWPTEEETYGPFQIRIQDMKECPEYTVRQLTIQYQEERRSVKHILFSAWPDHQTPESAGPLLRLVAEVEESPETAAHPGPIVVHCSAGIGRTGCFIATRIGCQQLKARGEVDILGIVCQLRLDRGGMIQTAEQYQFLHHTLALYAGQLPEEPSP

[3] = biological target: LAR (Homo sapiens, UniProt P10586); assay: Dose-response OMFP phosphatase assay, LAR; assay type: biochemical; details: read-out: IC50 LAR; OMFP substrate
Method in brief: (§1)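 Ten-point 2-fold dilution series of test compound prepared in DMSO. Fluorescence (ex 485/em 528 nm) read in kinetic mode over 10 min; progress-curve slopes taken as activity. IC50 by nonlinear regression (sigmoidal, variable slope).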

[4] = system: ERK1/2 and p38 phosphorylation in Jurkat TAg T cells; assay: Immunoblot of pERK1/2, pp38 and pMEK in TCR-stimulated Jurkat TAg T cells; assay type: cell-based, human
Method in brief: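 Jurkat TAg T cells preincubated with test compound or DMSO (0.2% in time course) for 45 min at 37°C, then stimulated with OKT3 at 500 ng mL-1 for 5 min. Cells lysed at once, or washed and held in fresh RPMI 1640 for set times. Immunoblotted for phospho-ERK1/2, p38 and MEK; bands normalised to total protein (time course also to GAPDH). Mean ± SEM; Student's t-test; 3–4 independent experiments.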

[5] = biological target: T2, HePTP H237A mutant (Homo sapiens, UniProt P35236, H258A); assay: Dose-response OMFP phosphatase assay, HePTP H237A mutant; assay type: biochemical; details: read-out: IC50 HePTP H237A
T2 sequence (P35236 22-360 H258A limits assumed): T1 sequence (P35236 22-360 K126A/T127A limits assumed) with A105K, A106T, H237A

[6] = biological target: SHP1 (Homo sapiens, UniProt P29350); assay: Dose-response OMFP phosphatase assay, SHP1; assay type: biochemical; details: read-out: IC50 SHP1; OMFP substrate
Method in brief: as §1

[7] = Serum concentration in mice after i.p. injection; assay type: in vivo; details: i.p. 3 mg/kg
Method in brief: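 Mice dosed i.p. at 3 mg/kg with test compound. Blood serum collected 5, 20, 60 and 120 min after injection for measurement of compound concentration.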

[8] = biological target: T3, TCPTP (Homo sapiens, UniProt P17706); assay: Dose-response OMFP phosphatase assay, TCPTP; assay type: biochemical; details: read-out: IC50 TCPTP; OMFP substrate
T3 sequence (P17706 1-415): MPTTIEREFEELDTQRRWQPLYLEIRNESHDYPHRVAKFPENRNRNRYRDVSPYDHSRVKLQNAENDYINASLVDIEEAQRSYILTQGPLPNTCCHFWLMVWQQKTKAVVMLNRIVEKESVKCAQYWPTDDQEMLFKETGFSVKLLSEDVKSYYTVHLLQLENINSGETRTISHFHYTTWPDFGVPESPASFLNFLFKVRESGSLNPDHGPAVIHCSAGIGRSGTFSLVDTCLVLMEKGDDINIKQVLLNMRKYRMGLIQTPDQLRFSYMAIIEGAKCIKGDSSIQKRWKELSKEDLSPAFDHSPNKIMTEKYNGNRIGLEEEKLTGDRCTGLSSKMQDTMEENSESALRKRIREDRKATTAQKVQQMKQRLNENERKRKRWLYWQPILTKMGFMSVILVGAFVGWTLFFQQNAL
Method in brief: as §1

[9] = biological target: T4, HePTP (Homo sapiens, UniProt P35236); assay: Michaelis-Menten kinetic studies with OMFP; assay type: biochemical; details: various inhibitor and substrate concentrations
T4 sequence (P35236 1-360): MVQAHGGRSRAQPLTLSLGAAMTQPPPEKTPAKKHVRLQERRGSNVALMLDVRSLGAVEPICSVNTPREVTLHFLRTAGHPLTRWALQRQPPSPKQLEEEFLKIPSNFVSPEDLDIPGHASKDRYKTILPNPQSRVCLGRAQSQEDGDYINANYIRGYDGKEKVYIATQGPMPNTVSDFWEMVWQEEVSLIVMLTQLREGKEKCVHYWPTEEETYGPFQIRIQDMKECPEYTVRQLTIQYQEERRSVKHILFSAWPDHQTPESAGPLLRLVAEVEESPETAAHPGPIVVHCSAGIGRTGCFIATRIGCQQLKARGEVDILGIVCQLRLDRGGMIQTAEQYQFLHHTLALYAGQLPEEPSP
Method in brief: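 Started by adding OMFP at 0–400 μM. Initial rates read by fluorescence (ex 485/em 528 nm), corrected with no-enzyme controls. Eadie-Hofstee plots drawn; competing models compared by AICc.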

[10] = biological target: VHR (Homo sapiens, UniProt P51452); assay: Dose-response OMFP phosphatase assay, VHR; assay type: biochemical; details: read-out: IC50 VHR; OMFP substrate
[11] = 4 μM preincubation, before TCR stimulation, stimulated DMSO = 100%
[12] = 4 μM, OKT3 stimulation, DMSO = 100%
[13] = 4 μM, up to 2 h after TCR stimulation
[14] = 40 μM, 45 min preincubation, OKT3 5 min, vs DMSO

Chain of SHP1 (P29350 whole entry): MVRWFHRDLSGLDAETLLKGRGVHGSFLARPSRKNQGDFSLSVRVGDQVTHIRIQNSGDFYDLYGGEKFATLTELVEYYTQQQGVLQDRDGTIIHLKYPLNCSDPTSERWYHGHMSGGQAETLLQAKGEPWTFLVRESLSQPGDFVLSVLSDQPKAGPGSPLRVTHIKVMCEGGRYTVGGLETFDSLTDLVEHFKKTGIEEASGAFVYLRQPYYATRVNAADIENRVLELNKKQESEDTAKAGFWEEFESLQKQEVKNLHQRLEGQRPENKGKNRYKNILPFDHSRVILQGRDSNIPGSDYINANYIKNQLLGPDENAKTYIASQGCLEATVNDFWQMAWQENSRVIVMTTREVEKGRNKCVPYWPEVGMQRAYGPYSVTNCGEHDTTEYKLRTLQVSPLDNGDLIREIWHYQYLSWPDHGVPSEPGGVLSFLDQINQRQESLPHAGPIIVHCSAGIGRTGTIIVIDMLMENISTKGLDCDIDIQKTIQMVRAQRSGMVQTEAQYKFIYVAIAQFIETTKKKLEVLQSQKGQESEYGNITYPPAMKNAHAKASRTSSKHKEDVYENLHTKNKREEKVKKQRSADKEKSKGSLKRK
Chain of LAR (P10586 30-1907, species assumed): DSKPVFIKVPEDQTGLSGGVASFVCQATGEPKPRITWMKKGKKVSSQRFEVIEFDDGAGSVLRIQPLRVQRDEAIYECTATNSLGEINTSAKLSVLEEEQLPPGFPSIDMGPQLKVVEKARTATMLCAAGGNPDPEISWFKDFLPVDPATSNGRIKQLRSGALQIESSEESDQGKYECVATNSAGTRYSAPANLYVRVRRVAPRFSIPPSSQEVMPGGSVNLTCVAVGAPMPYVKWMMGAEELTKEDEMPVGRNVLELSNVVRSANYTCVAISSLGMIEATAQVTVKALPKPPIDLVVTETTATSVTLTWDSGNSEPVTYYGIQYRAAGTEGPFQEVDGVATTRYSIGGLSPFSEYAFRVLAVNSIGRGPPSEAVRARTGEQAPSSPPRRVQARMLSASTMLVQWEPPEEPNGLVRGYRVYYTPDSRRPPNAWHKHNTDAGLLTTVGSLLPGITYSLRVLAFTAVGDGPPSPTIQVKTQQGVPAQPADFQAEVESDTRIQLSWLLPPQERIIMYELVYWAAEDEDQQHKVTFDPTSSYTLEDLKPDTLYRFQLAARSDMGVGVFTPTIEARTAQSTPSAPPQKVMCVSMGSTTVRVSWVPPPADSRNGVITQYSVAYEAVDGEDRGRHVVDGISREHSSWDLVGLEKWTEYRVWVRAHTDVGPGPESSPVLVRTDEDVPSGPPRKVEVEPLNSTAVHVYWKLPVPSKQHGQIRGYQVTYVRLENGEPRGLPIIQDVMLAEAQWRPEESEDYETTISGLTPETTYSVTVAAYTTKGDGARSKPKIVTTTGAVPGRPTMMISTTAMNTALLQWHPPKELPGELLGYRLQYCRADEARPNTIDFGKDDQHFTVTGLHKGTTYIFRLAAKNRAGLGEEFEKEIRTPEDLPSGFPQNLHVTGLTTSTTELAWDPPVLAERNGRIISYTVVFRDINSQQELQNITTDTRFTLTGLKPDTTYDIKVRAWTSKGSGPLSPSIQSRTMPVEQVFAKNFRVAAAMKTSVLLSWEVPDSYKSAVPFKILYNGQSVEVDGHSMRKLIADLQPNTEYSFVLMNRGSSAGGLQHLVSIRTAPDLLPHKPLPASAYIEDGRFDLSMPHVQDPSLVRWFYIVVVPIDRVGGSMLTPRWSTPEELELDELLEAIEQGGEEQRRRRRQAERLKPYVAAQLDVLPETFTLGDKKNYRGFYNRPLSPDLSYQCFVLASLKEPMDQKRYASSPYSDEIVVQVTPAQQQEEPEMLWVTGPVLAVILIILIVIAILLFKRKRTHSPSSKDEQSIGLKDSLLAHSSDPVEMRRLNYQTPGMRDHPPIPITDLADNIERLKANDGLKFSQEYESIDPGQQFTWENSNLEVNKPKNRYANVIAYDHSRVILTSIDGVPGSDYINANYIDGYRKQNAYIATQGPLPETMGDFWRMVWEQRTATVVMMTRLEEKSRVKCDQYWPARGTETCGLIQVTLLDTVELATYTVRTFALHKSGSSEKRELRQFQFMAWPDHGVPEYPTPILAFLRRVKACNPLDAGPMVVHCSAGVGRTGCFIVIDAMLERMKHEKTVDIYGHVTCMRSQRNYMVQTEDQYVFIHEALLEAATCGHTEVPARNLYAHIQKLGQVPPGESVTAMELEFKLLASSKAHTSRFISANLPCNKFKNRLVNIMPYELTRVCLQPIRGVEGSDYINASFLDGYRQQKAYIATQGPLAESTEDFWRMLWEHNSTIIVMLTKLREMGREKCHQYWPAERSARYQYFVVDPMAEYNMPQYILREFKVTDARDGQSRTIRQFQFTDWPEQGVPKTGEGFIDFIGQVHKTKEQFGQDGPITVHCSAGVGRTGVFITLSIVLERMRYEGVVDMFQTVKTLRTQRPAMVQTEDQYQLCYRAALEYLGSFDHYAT
Chain of VHR (P51452 whole entry, species assumed): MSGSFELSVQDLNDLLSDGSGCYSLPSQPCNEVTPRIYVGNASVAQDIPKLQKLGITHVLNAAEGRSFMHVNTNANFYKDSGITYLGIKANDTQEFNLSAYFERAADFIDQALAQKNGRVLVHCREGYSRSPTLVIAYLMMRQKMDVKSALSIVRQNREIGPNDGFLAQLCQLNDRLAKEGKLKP

Which results are given for O=C(O)c1ccccc1-c1ccc(/C=c2\sc3nc4cc(Br)cnc4n3c2=O)o1 [Compound 1]?
blood-brain-barrier crossing ([1]; i.p.): does not appear to cross the BBB; concentration in the spleen tissue ([1]; i.p.): < 500 nM; compound in cerebellum ([1]; i.p. 3 or 5 mg/kg, 3 h): could not be detected; compound in brain tissue ([1]; i.p. 3 or 5 mg/kg, 3 h, detection limit ~1 nM): could not be detected; concentration in splenocytes ([1]; i.p., 6 h after injection): 265 ± 119 nM; IC50 [2]: 6600 nM; IC50 [3]: 73000 nM; basal pERK1/2 phosphorylation level [4, 11]: 22.0 ± 2.5%; basal pp38 phosphorylation level [4, 11]: 55.0 ± 5.8%; pERK1/2 level after TCR stimulation [4, 12]: 134.3 ± 4.9%; pp38 level after TCR stimulation [4, 12]: 125.5 ± 4.0%; time course of pERK1/2 levels after stimulation [4, 13]: remained constant up to 1 h after stimulation; time course of pp38 levels after stimulation [4, 13]: remained unchanged; pERK1/2 levels [4, 14]: augmented; pMEK levels (activation of MEK) [4, 14]: unchanged; pp38 levels [4, 14]: augmented; pMEK levels in dose-response ([4]; concentrations as high as 40 μM): not affected; IC50 [5]: 2800 nM; IC50 [6]: 2500 nM; serum concentration (peak) ([7]; 20 min, 3 mg/kg): 1240 ± 170 nM and 1240 nM; serum concentration ([7]; 2 h): 18 ± 10 nM; IC50 [8]: 1000 nM; inhibition pattern [9]: mixed inhibition pattern; IC50 [10]: 1900 nM
